Holding throughout (assay type): functional
In one experiment the test system is Candida albicans. In words: Antifungal activity against Candida albicans ATCC 10213. In a few lines: (§1)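 CLSI M27-A3 broth microdilution in RPMI-1640 buffered to pH 7.0 with MOPS. Inoculum 1-5 × 10^3 CFU/mL. Compound twofold dilutions from 250 to 0.24 µg/ml, final DMSO <1%. Incubated at 35 °C in a moist, dark chamber and read at 48 h. MIC is the lowest concentration giving total growth inhibition. For MFC, 5 µL from clear wells was plated in duplicate on SDA; MFC is the lowest concentration with no growth.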

The test system of a further experiment is Candida tropicalis. In words: Antifungal activity against Candida tropicalis C 131 2000. In a few lines: as §1
The next experiment concerns Saccharomyces cerevisiae. The experiment in a line: Antifungal activity against Saccharomyces cerevisiae ATCC 9763. In a few lines: as §1
Another experiment has as its system Cryptococcus neoformans. The experiment in a line: Antifungal activity against Cryptococcus neoformans ATCC 32264. In a few lines:
as §1

Another experiment concerns Aspergillus fumigatus. In words: Antifungal activity against Aspergillus fumigatus ATCC 26934. In a few lines: (§2)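 Broth microdilution per CLSI M38-A2 in RPMI-1640 with MOPS at pH 7.0. Inoculum 1-5 × 10^3 CFU/mL, with twofold compound dilutions spanning 250-0.24 µg/ml (final DMSO <1%). Plates incubated at 35 °C, moist and dark, and read when the control fungus had grown. MIC is total growth inhibition. MFC comes from subculturing clear wells in duplicate onto SDA.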

The test system of another experiment is Aspergillus flavus. The experiment in a line: Antifungal activity against Aspergillus flavus ATCC 9170. In a few lines: as §2
A further experiment deals with Aspergillus niger. In words: Antifungal activity against Aspergillus niger ATCC 9029. In a few lines:
as §2

The test system of a further experiment is Nannizzia gypsea. The experiment in a line: Antifungal activity against Microsporum gypseum C 115 2000. In a few lines:
(§3)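 Dermatophytes tested by CLSI M38-A2 microdilution in MOPS-buffered RPMI-1640 at pH 7.0. Inoculum 1-5 × 10^3 CFU/mL; compounds 250 to 0.24 µg/ml in twofold steps, final DMSO <1%. Incubated at 28 °C in a moist, dark chamber and read according to control growth. MIC is the lowest concentration with complete inhibition. MFC is the lowest concentration with no growth after duplicate subculture on SDA.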

The next experiment concerns Trichophyton rubrum. The experiment in a line: Antifungal activity against Trichophyton rubrum C 113 2000. In a few lines:
as §3

The subject of experiment [1] is Trichophyton mentagrophytes. In words: Antifungal activity against Trichophyton mentagrophytes ATCC 9972. In a few lines: as §3

Each structure is given as a SMILES string. Values after ≈ are worked out from the molar mass of the structure shown.

A word on the MFC: it is the lowest tested concentration that kills the fungus rather than only halting it. Low readings indicate more potent killing, high ones less potent killing. The MIC is the lowest concentration that inhibits growth of the organism. Turning to `O=C1C=CC(O)N1CCCc1ccccc1` (stereo unspecified), the MFC against Candida albicans is > 250 µg/mL; against Candida tropicalis it was 250 µg/mL (≈ 1150 µM); in the experiment with Saccharomyces cerevisiae it was 125 µg/mL (≈ 575 µM); in the experiment on Cryptococcus neoformans, > 250 µg/mL; against Aspergillus fumigatus it was 250 µg/mL (≈ 1150 µM); in the experiment with Aspergillus flavus it was > 250 µg/mL. The MFC is > 250 µg/mL in the experiment with Aspergillus niger, 125 µg/mL (≈ 575 µM) in the experiment on Nannizzia gypsea, 250 µg/mL (≈ 1150 µM) with Trichophyton rubrum and 62.5 µg/mL (≈ 288 µM) in [1]. Further, the MIC was found to be 62.5 µg/mL (≈ 288 µM) against Candida albicans; 125 µg/mL (≈ 575 µM) against Candida tropicalis; 62.5 µg/mL (≈ 288 µM) in the experiment on Saccharomyces cerevisiae; 62.5 µg/mL (≈ 288 µM) in the experiment on Cryptococcus neoformans; 125 µg/mL (≈ 575 µM) in the experiment with Aspergillus fumigatus; 250 µg/mL (≈ 1150 µM) with Aspergillus flavus. For the same molecule, the MIC against Aspergillus niger was > 250 µg/mL; with Nannizzia gypsea it was 62.5 µg/mL (≈ 288 µM); against Trichophyton rubrum, 62.5 µg/mL (≈ 288 µM); in [1] it was 31.2 µg/mL (≈ 144 µM).
As for `O=C1CCC(=O)N1Cc1ccccc1`, the MFC with Candida albicans, in the experiment with Candida tropicalis, with Saccharomyces cerevisiae, against Cryptococcus neoformans, in the experiment on Aspergillus fumigatus and against Aspergillus flavus was > 250 µg/mL in each case. For the same molecule, the MFC (against Aspergillus niger; against Nannizzia gypsea; against Trichophyton rubrum; in [1]) was > 250 µg/mL in each case. Moreover, the minimum inhibitory concentration (MIC) in the experiment on Candida albicans, in the experiment on Candida tropicalis, with Saccharomyces cerevisiae, against Cryptococcus neoformans, against Aspergillus fumigatus and in the experiment with Aspergillus flavus was > 250 µg/mL throughout. Also, the MIC (with Aspergillus niger; in the experiment with Nannizzia gypsea; in the experiment with Trichophyton rubrum; in experiment [1]) was > 250 µg/mL throughout.
In the case of `O=C1C(Cl)=C(Cl)C(=O)N1c1ccccc1`, the minimum fungicidal concentration (MFC) against Candida albicans, in the experiment on Candida tropicalis, in the experiment with Saccharomyces cerevisiae, with Cryptococcus neoformans, against Aspergillus fumigatus and against Aspergillus flavus was > 250 µg/mL each time. The MFC (against Aspergillus niger; with Nannizzia gypsea; against Trichophyton rubrum; in experiment [1]) was > 250 µg/mL each time. The minimal inhibitory concentration (MIC) in the experiment on Candida albicans, against Candida tropicalis, in the experiment on Saccharomyces cerevisiae, in the experiment with Cryptococcus neoformans, with Aspergillus fumigatus and against Aspergillus flavus was > 250 µg/mL in each case. In addition, the MIC (against Aspergillus niger; against Nannizzia gypsea; against Trichophyton rubrum; in [1]) was > 250 µg/mL in each case.
Turning to `CC1=CC(=O)N(Cc2ccccc2)C1O` (stereo unspecified), the MFC with Candida albicans, against Candida tropicalis, against Saccharomyces cerevisiae, with Cryptococcus neoformans, in the experiment with Aspergillus fumigatus and against Aspergillus flavus was > 250 µg/mL throughout. The MFC (against Aspergillus niger; with Nannizzia gypsea; against Trichophyton rubrum; in experiment [1]) was > 250 µg/mL throughout. Also, the MIC against Candida albicans, against Candida tropicalis, against Saccharomyces cerevisiae, against Cryptococcus neoformans, in the experiment with Aspergillus fumigatus and against Aspergillus flavus was > 250 µg/mL throughout. Further, the MIC (against Aspergillus niger; in the experiment on Nannizzia gypsea; against Trichophyton rubrum; in experiment [1]) was > 250 µg/mL throughout.
With `O=C1C=CC(O)N1CCCCc1ccccc1` (stereo unspecified), the minimal fungicidal concentration (MFC) against Candida albicans, against Candida tropicalis, with Saccharomyces cerevisiae, against Cryptococcus neoformans, in the experiment with Aspergillus fumigatus and against Aspergillus flavus was > 250 µg/mL in each case. Further, the minimal fungicidal concentration (MFC) against Aspergillus niger was > 250 µg/mL; against Nannizzia gypsea it was 250 µg/mL (≈ 1080 µM); with Trichophyton rubrum, 250 µg/mL (≈ 1080 µM); in [1] it was 125 µg/mL (≈ 540 µM). Besides, the MIC against Candida albicans was > 250 µg/mL; with Candida tropicalis, > 250 µg/mL; with Saccharomyces cerevisiae it was > 250 µg/mL; in the experiment on Cryptococcus neoformans it was 250 µg/mL (≈ 1080 µM); with Aspergillus fumigatus, > 250 µg/mL; against Aspergillus flavus it was > 250 µg/mL. Also, the MIC in the experiment with Aspergillus niger is > 250 µg/mL; in the experiment with Nannizzia gypsea it was 125 µg/mL (≈ 540 µM); in the experiment with Trichophyton rubrum, 62.5 µg/mL (≈ 270 µM); in [1], 62.5 µg/mL (≈ 270 µM).
As for `O=C1CCC(=O)N1c1ccccc1`, the MFC against Candida albicans, against Candida tropicalis, against Saccharomyces cerevisiae, against Cryptococcus neoformans, in the experiment on Aspergillus fumigatus and in the experiment on Aspergillus flavus was > 250 µg/mL each time. Moreover, the minimum fungicidal concentration (MFC) (with Aspergillus niger; in the experiment on Nannizzia gypsea; against Trichophyton rubrum; in experiment [1]) was > 250 µg/mL throughout. Further, the minimum inhibitory concentration (MIC) in the experiment on Candida albicans, in the experiment with Candida tropicalis, against Saccharomyces cerevisiae, with Cryptococcus neoformans, with Aspergillus fumigatus and against Aspergillus flavus was > 250 µg/mL in each case. For the same molecule, the minimum inhibitory concentration (MIC) (in the experiment on Aspergillus niger; with Nannizzia gypsea; against Trichophyton rubrum; in experiment [1]) was > 250 µg/mL in each case.
`O=C1C(c2ccccc2)=C(c2ccccc2)C(=O)N1CCCc1ccccc1`: the minimal fungicidal concentration (MFC) with Candida albicans, against Candida tropicalis, in the experiment on Saccharomyces cerevisiae, in the experiment on Cryptococcus neoformans, with Aspergillus fumigatus and in the experiment with Aspergillus flavus was > 250 µg/mL each time. Also, the minimal fungicidal concentration (MFC) (in the experiment on Aspergillus niger; against Nannizzia gypsea; against Trichophyton rubrum; in [1]) was > 250 µg/mL throughout. Also, the MIC in the experiment on Candida albicans, in the experiment with Candida tropicalis, with Saccharomyces cerevisiae, in the experiment on Cryptococcus neoformans, in the experiment on Aspergillus fumigatus and in the experiment with Aspergillus flavus was > 250 µg/mL each time. Moreover, the MIC (against Aspergillus niger; with Nannizzia gypsea; in the experiment with Trichophyton rubrum; in experiment [1]) was > 250 µg/mL throughout.
On to `O=C1C(c2ccccc2)=C(c2ccccc2)C(=O)N1c1ccccc1`, for which the minimal fungicidal concentration (MFC) against Candida albicans, against Candida tropicalis, in the experiment on Saccharomyces cerevisiae, in the experiment with Cryptococcus neoformans, with Aspergillus fumigatus and in the experiment with Aspergillus flavus was > 250 µg/mL in each case. The minimum fungicidal concentration (MFC) (against Aspergillus niger; in the experiment with Nannizzia gypsea; against Trichophyton rubrum; in experiment [1]) was > 250 µg/mL in each case. Moreover, the minimum inhibitory concentration (MIC) with Candida albicans, with Candida tropicalis, in the experiment with Saccharomyces cerevisiae, in the experiment on Cryptococcus neoformans, in the experiment with Aspergillus fumigatus and with Aspergillus flavus was > 250 µg/mL in each case. In addition, the MIC (with Aspergillus niger; against Nannizzia gypsea; against Trichophyton rubrum; in experiment [1]) was > 250 µg/mL throughout.
As to `O=C1CCC(=O)N1CCCCc1ccccc1`, the MFC with Candida albicans, against Candida tropicalis, against Saccharomyces cerevisiae, against Cryptococcus neoformans, against Aspergillus fumigatus and with Aspergillus flavus was > 250 µg/mL throughout. The MFC (against Aspergillus niger; against Nannizzia gypsea; against Trichophyton rubrum; in experiment [1]) was > 250 µg/mL each time. Also, the minimum inhibitory concentration (MIC) in the experiment with Candida albicans, against Candida tropicalis, in the experiment on Saccharomyces cerevisiae, against Cryptococcus neoformans, with Aspergillus fumigatus and in the experiment on Aspergillus flavus was > 250 µg/mL in each case. Besides, the MIC (with Aspergillus niger; with Nannizzia gypsea; against Trichophyton rubrum; in [1]) was > 250 µg/mL throughout.
Consider `CC1=CC(=O)N(CCc2ccccc2)C1O` (stereo unspecified), for which the MFC in the experiment with Candida albicans, in the experiment with Candida tropicalis, against Saccharomyces cerevisiae, with Cryptococcus neoformans, against Aspergillus fumigatus and in the experiment with Aspergillus flavus was > 250 µg/mL each time. For the same molecule, the minimal fungicidal concentration (MFC) (in the experiment on Aspergillus niger; in the experiment with Nannizzia gypsea; against Trichophyton rubrum; in [1]) was > 250 µg/mL each time. For the same molecule, the MIC in the experiment with Candida albicans, against Candida tropicalis, with Saccharomyces cerevisiae, with Cryptococcus neoformans, with Aspergillus fumigatus and in the experiment with Aspergillus flavus was > 250 µg/mL throughout. Also, the minimum inhibitory concentration (MIC) (with Aspergillus niger; with Nannizzia gypsea; with Trichophyton rubrum; in experiment [1]) was > 250 µg/mL in each case.
Turning to `CC1=CC(O)N(CCc2ccccc2)C1=O` (stereo unspecified), the MFC against Candida albicans, in the experiment on Candida tropicalis, against Saccharomyces cerevisiae, in the experiment with Cryptococcus neoformans, in the experiment on Aspergillus fumigatus and against Aspergillus flavus was > 250 µg/mL each time. Besides, the MFC (against Aspergillus niger; in the experiment with Nannizzia gypsea; against Trichophyton rubrum; in experiment [1]) was > 250 µg/mL in each case. The MIC in the experiment on Candida albicans, against Candida tropicalis, in the experiment with Saccharomyces cerevisiae, against Cryptococcus neoformans, with Aspergillus fumigatus and in the experiment with Aspergillus flavus was > 250 µg/mL each time. For the same molecule, the minimum inhibitory concentration (MIC) (against Aspergillus niger; in the experiment with Nannizzia gypsea; in the experiment with Trichophyton rubrum; in experiment [1]) was > 250 µg/mL in each case.
Turning to `CN(C/C=C/C#CC(C)(C)C)Cc1cccc2ccccc12` [TERBINAFINE], the minimal fungicidal concentration (MFC) in the experiment with Nannizzia gypsea was 0.06 µg/mL (≈ 0.206 µM); in the experiment with Trichophyton rubrum, 0.03 µg/mL (≈ 0.103 µM); in experiment [1], 0.06 µg/mL (≈ 0.206 µM). The MIC with Nannizzia gypsea worked out at 0.03 µg/mL (≈ 0.103 µM); with Trichophyton rubrum it was 0.01 µg/mL (≈ 0.0343 µM); in [1] it was 0.03 µg/mL (≈ 0.103 µM).

Values taken from ChEMBL document CHEMBL1772954, “Antifungal, cytotoxic and SAR studies of a series of N-alkyl, N-aryl and N-alkylphenyl-1,4-pyrrolediones and related compounds” (Bioorg Med Chem, 2011).
